Experiment [1] in a line: Inhibition of TNF-induced NF-kappaB activation in human […] cells by luciferase assay. It is filed as cell-based. Summed up: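 293-T cells co-transfected with 5 lg NF-κB luciferase reporter plus 0.008 lg pCMV-β-galactosidase, then replated after 2 h. Cultured 19 h (lignins) or 20 h (model compounds) before 1 h pretreatment with test agent. Stimulated with 3 ng/ml TNFα for 5 h. Luciferase chemiluminescence normalized to β-galactosidase activity; IC50 reported.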

In experiment [2] the test system is Human immunodeficiency virus 1. The experiment is described as follows: Inhibition of HIV1 5'-long terminal repeat promoter expression in human 293T cells by luciferase assay. It is filed as functional. Particulars: Human immunodeficiency virus 1, HEK-293T. In a few lines:
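293-T cells co-transfected in 10-cm dishes with 5 lg CD-12-luc LTR reporter plus 0.008 lg pCMV-β-galactosidase. Replated after 2 h and cultured 4 h, then exposed to test agent or vehicle for 20 h (lignins) or 21 h (model compounds). Luciferase chemiluminescence normalized to β-galactosidase. IC50 reported; lignin data are means of three independent experiments.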

In brackets after ≈: the same amount, converted by molar mass. A value given as a limit tells only on which side of the number the result lay.

Broadly, the IC50 is the concentration that inhibits the measured activity by half. A low value points to higher potency.

For the molecule `COc1cc([C@@H](O)[C@@H](CO)Oc2ccccc2OC)ccc1O`, the results for the IC50 in experiment [1] and in experiment [2] were 126 µg/mL (≈ 393 µM) and over 150 µg/mL, respectively.
The corresponding values for `COc1cc([C@H]2Oc3c(OC)cc(/C=C/CO)cc3[C@@H]2CO)ccc1O` are 19 µg/mL (≈ 53 µM) and 34 µg/mL (≈ 94.9 µM).
With `CCCc1cc(OC)c(O)c(-c2cc(CCC)cc(OC)c2O)c1`, the IC50 in experiment [1] and in experiment [2] was over 150 µg/mL in each case.
As to `COc1cc([C@@H](O)[C@@H](CO)c2ccc(O)c(OC)c2)ccc1O`, the IC50 in experiment [1] and in experiment [2] was over 150 µg/mL each time.
As for `COc1cc(C(=O)[C@@H](CO)Oc2ccccc2OC)ccc1O`, the results for the 50% inhibitory concentration (IC50) in experiment [1] and in experiment [2] were 43 µg/mL (≈ 135 µM) and 107 µg/mL (≈ 336 µM), respectively.
For `COc1cc([C@@H]2OC[C@@H]3[C@H]2CO[C@H]3c2ccc(O)c(OC)c2)ccc1O` (single isomer, unassigned) [(+)-PINORESINOL] the same measures were 49 µg/mL (≈ 137 µM) and over 150 µg/mL.

(Values after ChEMBL document CHEMBL1144024, “Low molecular weight lignin suppresses activation of NF-kappaB and HIV-1 promoter” (Bioorg Med Chem, 2008).)
